Test results as given in ChEMBL document CHEMBL1133980, “New inhibitors of the thioredoxin-thioredoxin reductase system based on a naphthoquinone spiroketal natural product lead” (Bioorg Med Chem Lett, 2001).
pIC50: −log10 of the molar value.

What was measured:
MDA-MB-231 = test: Ability to inhibit the growth of MDA-MB-231 cell line; format: functional, cell-based; conditions: Homo sapiens
Method in brief: (§1)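 MCF-7 (ER+, p53 replete) and MDA-MB-231 (ER−, p53 deficient) human breast cancer cells were seeded at 4000/well and left to attach overnight. They were then exposed to compound (0.1–30 μM) or 0.1% DMSO vehicle for 72 h. Medium was changed to serum-free medium with 0.1% MTT, incubated 3 h in the dark, and cell number read at 540 nm.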

Thioredoxin reductase [1] = biological target: T1, Thioredoxin reductase (Homo sapiens, UniProt Q16881+Q9NNW7+Q86VQ6); test: Inhibition of thioredoxin-1/thioredoxin reductase system; format: functional
Method in brief: (§2)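 Insulin reduction by human placental TrxR plus recombinant human Trx-1 (final 1.0 μM TrxR, 0.8 μM Trx-1) in 100 mM HEPES pH 7.2, 5 mM EDTA with 1 mM NADPH and 2.5 mg/mL bovine insulin, 30 min, 37 °C. Stopped with 6 M guanidine-HCl/Tris pH 8.0/10 mM DTNB; A405 read. IC50 from five concentrations (0.1–50 μM).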

Thioredoxin reductase [2] = biological target: T1, Thioredoxin reductase; test: Inhibition of thioredoxin reductase; format: protein assay
Method in brief: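 Human placental TrxR (final 1.0 μM) in HEPES pH 7.2/EDTA buffer was added to diluted compound. Reaction started with NADPH (final 1 mM) and DTNB (final 10 mM) at 37 °C. A405 for DTNB reduction read every 10 s and initial rates taken. IC50 from five concentrations (0.1–50 μM).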

MCF7 = test: Ability to inhibit the growth of MCF-7 cell line; format: functional, cell-based; conditions: Homo sapiens; method in brief: as §1
[3] = Compound was tested for its ability to inhibit thioredoxin-1/thioredoxin reductase system; parameters: species or system Homo sapiens; method in brief: as §2

Row | Compound | pIC50 (MDA-MB-231) | IC50 (Thioredoxin reductase [1]) [µM] | IC50 (Thioredoxin reductase [2]) [µM] | pIC50 (MCF7) | pIC50 (Thioredoxin reductase [2]) | pIC50 [3]
1 | O=C1C=CC2(Oc3cccc4cccc(c34)O2)c2cccc(OCc3ccc(-c4cccc(C(F)(F)F)c4)o3)c21 | 5.28 | 42.4 | > 50 | 5.26 |  | 
2 | COc1cccc2c1C(=O)C=CC21OCCCO1 | 5.30 | 40.2 |  | 5.36 | < 4.30 | 
3 | O=C1C=CC2(Oc3cccc4cccc(c34)O2)c2cccc(OCc3ccc(Cl)cc3)c21 | 5.10 | > 50 | > 50 | < 5.00 |  | 
4 | C/C=C(\C)COc1cccc2c1C(=O)C=CC21Oc2cccc3cccc(c23)O1 | 5.28 | > 50 |  | 5.37 |  | 
5 | O=C1C=CC2(Oc3cccc4cccc(c34)O2)c2cccc(OCc3ccc(-c4cccc(Cl)c4)o3)c21 | < 5.00 | > 50 | > 50 | < 5.00 |  | 
6 | C=C(C)COc1cccc2c1C(=O)C=CC21Oc2cccc3cccc(c23)O1 | 5.09 | 4.8 | > 50 | 5.11 |  | 
7 | O=C1[C@@H]2O[C@@H]2C2(Oc3cccc4cccc(c34)O2)[C@@]23O[C@@]12CCCC3=O | 5.09 | > 50 |  | 5.34 |  | 
8 | O=C1C=CC2(Oc3cccc4cccc(c34)O2)c2cccc(OCc3ccncc3)c21 | 5.14 | > 50 | > 50 | 5.10 |  | 
9 | O=C1C=CC2(Oc3cccc4cccc(c34)O2)c2cccc(OCc3ccc(Br)cc3)c21 | 5.03 | > 50 | > 50 | < 5.00 |  | 
10 | CC/C=C/CCOc1cccc2c1C(=O)C=CC21Oc2cccc3cccc(c23)O1 | 5.04 | > 50 |  | < 4.52 |  | 
11 | O=C1C=CC2(Oc3cccc4cccc(c34)O2)c2cccc(OCc3ccc(-c4ccccc4C(F)(F)F)o3)c21 | 5.31 | > 50 | > 50 | 5.30 |  | 
12 | O=C1C=CC2(Oc3cccc4cccc(c34)O2)C2=C1CCCC2=O | 5.19 | 2.1 |  | 5.42 |  | 
13 | O=C1C=CC2(Oc3cccc4cccc(c34)O2)c2cccc(OCc3ccc(-c4ccccc4Cl)o3)c21 | < 5.00 | > 50 | > 50 | < 5.00 |  | 
14 | O=C1C=CC2(Oc3cccc4cccc(c34)O2)c2cccc(OC/C=C/c3ccccc3)c21 | 5.12 | > 50 |  | 5.10 |  | 
15 | CCCCCCOc1cccc2c1C(=O)C=CC21Oc2cccc3cccc(c23)O1 | 4.87 | > 50 |  | 4.87 |  | 
16 | O=C1CCCC2=C1C1(Oc3cccc4cccc(c34)O1)C1OC1C2=O (configuration not stated) | 4.64 | 12.2 |  | 5.34 |  | 
17 | O=C1C=CC2(Oc3cccc4cccc(c34)O2)c2cccc(OCc3ccc(-c4ccc(Br)cc4)o3)c21 | 5.11 | 10.2 | 20.1 | 5.24 |  | 

The next molecules have a higher pIC50 (MDA-MB-231) than those just listed; values first:

Row | pIC50 (MDA-MB-231) | IC50 (Thioredoxin reductase [1]) [µM] | IC50 (Thioredoxin reductase [2]) [µM] | pIC50 (MCF7) | pIC50 (Thioredoxin reductase [2]) | pIC50 [3] | Compound
18 | 5.55 | 41.8 | > 50 | 5.70 |  |  | O=C1C=CC2(Oc3cccc4cccc(c34)O2)c2cccc(OCc3ccccn3)c21
19 | 5.54 | > 50 |  | 5.89 |  |  | C/C=C/COc1cccc2c1C(=O)C=CC21Oc2cccc3cccc(c23)O1
20 | 5.60 | > 50 |  | 5.96 |  |  | O=C1C=CC2(Oc3cccc4cccc(c34)O2)c2cccc(OCc3ccco3)c21
21 | 5.47 | 44 |  | 5.89 |  |  | O=C1C=CC2(Oc3cccc4cccc(c34)O2)C23OC12CCCC3=O (configuration not stated)
22 | 5.85 | > 50 | > 50 | 5.82 |  |  | O=C1C=CC2(Oc3cccc4cccc(c34)O2)c2cccc(OCc3cccnc3)c21
23 | 5.62 | 0.35 | 12 | 6.00 |  |  | O=C1C=CC2(Oc3cccc4cccc(c34)O2)c2cccc(O)c21
24 | 5.57 | 23.2 | > 50 | 5.70 |  |  | C=CCOc1cccc2c1C(=O)C=CC21Oc2cccc3cccc(c23)O1
25 | 5.57 | > 50 |  | 5.64 |  |  | COc1cccc(COc2cccc3c2C(=O)C=CC32Oc3cccc4cccc(c34)O2)c1
26 | 5.44 | > 50 |  | 5.70 |  |  | CC(C)=CCOc1cccc2c1C(=O)C=CC21Oc2cccc3cccc(c23)O1
27 | 5.34 | > 50 |  | 5.41 |  |  | O=C1C=CC2(Oc3cccc4cccc(c34)O2)c2cccc(OCCc3ccccc3)c21
28 | 5.68 | 8 |  | 5.89 |  |  | O=C1C=CC2(Oc3cccc4cccc(c34)O2)C2=C1[C@@H](O)C1C3C=CC(C3)C1[C@H]2O (some centres not stated)
29 | 5.70 | 4.5 | 13.5 | 5.82 |  |  | O=C1C=C[C@H](O)[C@@]23O[C@@]12C1(Oc2cccc4cccc(c24)O1)[C@@H]1O[C@@H]1[C@@H]3O
30 | 5.70 | 23.2 | > 50 | 5.70 |  |  | O=C1C=CC2(Oc3cccc4cccc(c34)O2)c2cccc(OCc3ccoc3)c21
31 | 5.70 |  |  | 5.34 |  | < 4.30 | CC(C)=CCC/C(C)=C/COc1cccc2c1C(=O)C=CC21Oc2cccc3cccc(c23)O1
32 | 5.54 | 13.5 |  | 5.55 |  |  | O=C1[C@@H]2O[C@@H]2C2(Oc3cccc4cccc(c34)O2)[C@]23O[C@]12CCCC3=O
33 | 5.37 | 3.4 | 8.8 | 5.38 |  |  | O=C1C=CC2(OCCO2)c2cccc(O)c21
34 | 5.35 | > 50 |  | 5.72 |  |  | C/C=C(/C)COc1cccc2c1C(=O)C=CC21Oc2cccc3cccc(c23)O1
35 | 5.33 | 13.4 |  | 5.37 | < 4.30 |  | C#CCOc1cccc2c1C(=O)C=CC21Oc2cccc3cccc(c23)O1
36 | 5.66 | > 50 | > 50 | 6.15 |  |  | COc1ccc(COc2cccc3c2C(=O)C=CC32Oc3cccc4cccc(c34)O2)cc1
